Results of several laboratories.
Target: Serine/threonine-protein kinase pim-2 (PIM2, Homo sapiens, UniProt Q9P1W9)

SMILES	test	conditions	remaining binding
CCN1CCN(Cc2ccc(C(=O)Nc3ccc(C)c(Oc4ccc5c(c4)CC(=O)N5)c3)cc2C(F)(F)F)CC1	binding, competition with immobilised ligand	1 µM	97%
CCCOc1ccc([C@@H]2[C@@H](C(=O)O)[C@H](c3ccc4c(c3)OCO4)CN2CC(=O)Nc2c(CC)cccc2CC)cc1	cell-free assay, competition with immobilised ligand	1 µM	99%
O=C(c1ccc(Nc2nccc(-c3cc4ccccc4s3)n2)cc1)N1CCC(N2CCCC2)CC1	binding, competition with immobilised ligand	1 µM	100%
N[C@H]1CCN(c2nccc(-c3cnn4ncccc34)n2)C1	binding	1 µM	98%
c1ccc(N2CCN(Cc3nc4ccccc4[nH]3)CC2)nc1	binding, competition with immobilised ligand	1 µM	85%
COc1cnc(Nc2cccc(S(N)(=O)=O)c2)nc1N1CCN(c2ccccc2)C(=O)C1	binding, competition with immobilised ligand	1 µM	100%
O=C(NCCCN1CCOCC1)c1ccc(Nc2ncc(Cl)c(-c3ccc(Cl)s3)n2)cc1	binding, competition with immobilised ligand	1 µM	100%
C[C@@H]1CN(c2ccc3ncc(-c4ccc5[nH]nc(C6CC6)c5c4)n3n2)C[C@H](C)O1	binding, competition with immobilised ligand	0.5 µM	3.5%
COc1cnc(Nc2cccc(S(N)(=O)=O)c2)nc1N1CCN(c2ccccc2)CC1	binding, competition with immobilised ligand	1 µM	100%
CN(C)c1ncc(F)c(-c2cnn3ncccc23)n1	binding	1 µM	95%
O=C(Nc1c[nH]nc1C(=O)NC1CCNCC1)c1cc(F)cc(F)c1	binding, competition with immobilised ligand	1 µM	96%
C=CC(=O)N1CCC(C(=O)NCC(=O)N2CCN(c3nc(-c4cnc(N)nc4C(F)F)nc(N4CCOCC4)n3)CC2)CC1	binding, competition with immobilised ligand	1 µM	82%
C[C@H](c1cccc(C#N)c1)n1cc(Cl)cc(C(N)=O)c1=N	cell-free assay, competition with immobilised ligand	1 µM	100%
C[C@@H](c1ccc(-n2cnc3c(N)ncnc32)cc1)N1CCc2nn(C)c(Cc3ccccc3)c2C1=O	binding, competition with immobilised ligand	0.1 µM	100%
C[C@@H]1CCN(c2nccc(-c3cnn4ncccc34)n2)C1	binding	1 µM	78%
COCCOc1nc(-c2ccc(Cl)nc2)nc2c1CN(C(=O)c1ncn3ccccc13)CC2	cell-free assay, competition with immobilised ligand	0.1 µM	98%
CN(C)c1nccc(-c2cnn3ncccc23)n1	binding	1 µM	78%
Cc1cnc(Nc2ccc(C(=O)N3CCC(N4CCCC4)CC3)cc2)nc1-c1cc2ccccc2s1	binding, competition with immobilised ligand	1 µM	100%
CN([C@@H]1CCc2c(CC(=O)O)c3ccccc3n2C1)S(=O)(=O)c1ccc(F)cc1	cell-free assay, competition with immobilised ligand	1 µM	100%
CN(CCCC(F)(F)F)c1nccc(-c2cnn3ncccc23)n1	binding	1 µM	100%
CN(C(=O)c1ccccc1)c1cc(N(C)c2ccc3c(c2)CCc2ccc(C(=O)NCCN4CCOCC4)cc2C3=O)ccc1F	cell-free assay, competition with immobilised ligand	1 µM	72%
Nc1ncc2c(n1)-c1c([nH]c3ccc(C#CC4CC4)cc13)CCCC2	binding, competition with immobilised ligand	1 µM	95%
CN(C)CC#Cc1ccc(OCCCc2sc(N3CCc4cccc(C(=O)Nc5nc6ccccc6s5)c4C3)nc2C(=O)O)c(F)c1	cell-free assay, competition with immobilised ligand	1 µM	100%
F[C@@H]1CCN(c2nccc(-c3cnn4ncccc34)n2)C1	binding	1 µM	100%
